Compound activity (PubChem)
Scp1 inh – Scp-1 phosphatase inhibitors, primary screen, biochemical, colorimetric, uHTS | Recombinant Scp1, phosphopeptide, malachite green phosphate absorbance | inhibition, % at 20 µM | Carboxy-terminal domain RNA polymerase II polypeptide A small phosphatase 1 (Homo … | 0.88% of 340,000 active;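 active = inhibition above about 50% at 20 µM, limit read from the data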;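 note: plate controls were DMSO wells with enzyme for no effect and wells lacking enzyme for full effect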
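Test system: SCP-1 phosphatase catalytic domain, residues 76-261 | Compound dosing: One concentration, 20 µM, with 1.0% DMSO | Schedule: 45 min room-temperature reaction, 5 min colour, 30 min stabiliser | Detection: Absorbance at 630 nm | Read-out basis: % inhibition of SCP-1 phosphate liberation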
STEP block – STEP phosphatase inhibitors, primary screen, biochemical, fluorescence intensity, uHTS; recombinant STEP, OMFP fluorogenic substrate; Tyrosine-protein phosphatase non-receptor type 5 (Homo sapiens), P54829; 0.25% of 360,000 active; inhibition, % at 20 µM; AID 588621, 2011;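 active = inhibition at 20 µM, scaled per plate between control wells, above about 37%, limit read from the data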;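 note: 0% = DMSO with enzyme and substrate and 100% = substrate only without enzyme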
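Assay system: isolated STEP enzyme. Buffer or medium: pH 6.0 Bis-Tris with DTT and Tween 20. Also added: fluorogenic phosphatase substrate OMFP at 25 µM final. Dosing: 20 µM, 1% DMSO. Timing: 20 min reaction, room temperature, in the dark. Measured by: fluorescence intensity, excitation 480 nm, emission 540 nm. Evaluation: normalized % inhibition.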
CFTR F508del cor – F508del CFTR correction, initial screen, CFBE line, single point. CFBE cells, YFP halide quenching; stimulated with forskolin plus potentiator P3; % fluorescence drop versus neutral controls. activity (quench increase), % at 7.58 µM. 0.36% of 350,000 active. AID 720511, 2013;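 active = mean added fluorescence quench of at least 8% versus neutral control, with both replicates also reaching 8%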;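 note: cells transiently co-express mutant CFTR-F508del with the halide-sensitive YFP; corrector assay measuring rescue of mutant channel to the surface after 24 h compound exposure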
LMPTP inh – LMPTP phosphatase inhibitors, primary screen, biochemical, fluorescence intensity, uHTS | Low molecular weight phosphotyrosine protein phosphatase (Homo sapiens), P24666 | recombinant LMPTP-A, OMFP fluorogenic substrate | inhibition, % at 20 µM | 0.22% of 360,000 active;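 active = compounds that cut the enzyme signal by at least half of the control window in the single-dose screen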;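 note: plate controls were DMSO wells with enzyme plus substrate for no effect and substrate without enzyme for full effect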
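Assay system: LMPTP-A, protein tyrosine phosphatase of low molecular weight / Medium: pH 6.0 Bis-Tris buffer with DTT and Triton X-100 / Schedule: 50 min enzyme reaction at room temperature, protected from light / Measured by: endpoint fluorescence intensity from OMFP dephosphorylation / Read-out basis: % inhibition relative to no-enzyme and uninhibited control wells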
DNMT1 block – human DNMT1 methyltransferase inhibitors, primary screen, biochemical, molecular beacon, fluorescence, HinP1I cleavage, uHTS. inhibition (reported as % activation of signal), % at 10 µM. 0.83% of 360,000 active. AID 588458, 2011; in the data active = inhibition above about 50%
SUMO1-SIM PPI – modulators of SUMO1 protein-protein interactions, primary screen, biochemical, uHTS | SUMO1 binding to a labelled peptide, TR-FRET, 1 h | inhibition, % at 20 µM | 0.33% of 360,000 active | Small ubiquitin-related modifier 1 (Homo sapiens), P63165; in the data active = inhibition above about 37%
Scp-1 conf – Scp-1 phosphatase inhibitors, retest, confirmation, biochemical, colorimetric, single concentration | shares compounds with Scp1 inh | recombinant SCP-1 catalytic domain, phosphate release, malachite green absorbance | inhibition, % at 20 µM | 61% of 2,500 active;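 note: plate controls were DMSO with enzyme for no effect and buffer wells lacking enzyme for full effect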
Scp-1 MG ctr – colorimetric readout interference by compounds, confirmation, artefact control for Scp-1 inhibitor project, biochemical, single concentration. 2,500 tested, under 10 active. shares compounds with Scp1 inh. AID 540313, 2011. Colorimetric interference counterscreen, malachite green absorbance 630 nm. apparent inhibition (interference), % at 20 µM;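 note: compounds added after enzyme reaction finished so only phosphate colour detection is probed; plate controls were DMSO wells with completed Scp-1 reaction for no effect and substrate wells lacking enzyme for full effect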
Scp1 DSF – Scp-1 binding by thermal shift, confirmation, orthogonal assay for Scp-1 inhibitor project, biophysical, differential scanning fluorimetry. shares compounds with Scp1 inh. Recombinant SCP1, Sypro Orange thermal shift Tm. thermal shift relative to vanadate control, % at 40 µM. 25% of 1,500 active. AID 540329, 2011;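 active = substances whose mean melting-temperature shift, as a percentage of the reference inhibitor's shift, reaches about 5.3%, limit read from the data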;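 note: 0% = Tm of DMSO wells and 100% = Tm with sodium orthovanadate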
DNMT1 interf DR – spectral interference with molecular beacon fluorescence, dose response, artefact control for DNMT1 inhibitor project, biochemical, fluorescent molecular beacon; shares compounds with DNMT1 block; spectral interference counter-screen; IC50, µM; 200 tested, under 10 active; AID 602382, 2012; call rule not given here
DNMT1 inh conf – DNMT1 methyltransferase inhibitor retest, confirmation, biochemical, molecular beacon, fluorescence, single concentration; inhibition, % at 10 µM; DNMT1 molecular beacon HinP1I cleavage; 8% of 2,300 active; shares compounds with DNMT1 block;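 active = average inhibition of at least 30% in the single-concentration confirmation test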
DNMT1 interf – beacon fluorescence artifact counter-screen. shares compounds with DNMT1 block. DNMT1 molecular beacon spectral interference counterscreen, fluorescence 485/520. activation (fluorescence interference), % at 10 µM. 1% of 2,300 active;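 active = activation of at least 30% at 10 µM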;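 note: DNMT1 catalytic domain with a HinP1I cleavage step and a FAM/dabcyl DNA beacon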
* marks the source's active call; other numbers are inactive results; nt = not tested or not shown. Compounds with a hit are over-represented: about 1.6% of the library has one in this group of screens.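 Rule for the calls, unless noted: active = inhibition of at least 30% at 20 µM; inactive = the rest.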

SMILES	Scp1 inh	STEP block	CFTR F508del cor	LMPTP inh	DNMT1 block	SUMO1-SIM PPI	Scp-1 conf	Scp-1 MG ctr	Scp1 DSF	DNMT1 inh conf	DNMT1 interf	others
CCc1ccc(NC(=O)COC(=O)/C=C/c2ccco2)cc1	67*	18	0	5	50*	-7	63*	0	0	3	3
CN1/C(=C\C=N\O)C(C)(C)c2ccccc21	-4	-2	nt	-2	-9	3	nt	nt	nt	nt	nt
CN(CCOC(=O)/C=C/c1ccco1)Cc1ccccc1	66*	3	-2	0	78*	1	53*	-8	1	9	-3
CC1=NN2C(=N)/C(=C\c3cc(C)n(Cc4ccccc4)c3C)C(=O)N=C2S1	-1	-1	-1	0	2	-12	nt	nt	nt	nt	nt
C/C=C/c1ccc([C@@H]2[C@@H](CO)N[C@@H]2CN(CC)C(=O)c2ccccn2)cc1	nt	nt	3	nt	nt	nt	nt	nt	nt	nt	nt
O=C1CCCC(O)=C1Sc1ccccc1C(=O)O	57*	8	1	3	67*	13	37*	-18	1	2	0
CO[C@@H]1CN(C)C(=O)c2cc(NC(=O)C3CCCC3)ccc2OC[C@@H](C)N(CCC(F)(F)F)C[C@@H]1C	nt	nt	2	nt	nt	nt	nt	nt	nt	nt	nt
O=C1C(Cl)=C(NCCCO)C(=O)c2ccccc21	1	1	nt	4	-9	-31	nt	nt	nt	nt	nt
Cn1cnnc1SCC(=O)Nc1sc2c(c1C(N)=O)CCC2	65*	6	nt	45	85*	43*	73*	-7	13*	17	3
O=C1O[C@H](CO)[C@@H](O)[C@H](O)[C@H]1O	-6	0	2	-1	1	3	nt	nt	nt	nt	nt
CCC/C(C#Cc1cc(OC)cc(OC)c1)=C1/c2ccccc2C(=O)N1c1ccccc1	-7	-2	-4	0	-1	-2	nt	nt	nt	nt	nt
O=C(Cc1coc2cc3c(cc12)CCC3)OCc1cc(=O)n2c(n1)sc1ccccc12	63*	2	nt	9	85*	6	51*	-30	6.3*	1	2
CCC(=O)Nc1ccc2c(c1)OC[C@@H](C)N(C(=O)CC)C[C@@H](C)[C@@H](OC)CN(C)C2=O	nt	nt	-1	nt	nt	nt	nt	nt	nt	nt	nt
COc1ccc(S(=O)(=O)N(C)C[C@H]2OCCCC[C@H](C)Oc3ccc(NC(=O)Nc4ccc5c(c4)OCO5)cc3C(=O)N([C@H](C)CO)C[C@@H]2C)cc1	nt	nt	-2	nt	nt	nt	nt	nt	nt	nt	nt
O=C(CCN1C(=O)/C(=C/C=C/c2ccccc2)SC1=S)Nc1ccccn1	-1	-1	1	1	9	-8	nt	nt	nt	nt	nt
C=CCn1c(SCC(=O)NCCCC)nc2scc(-c3ccco3)c2c1=O	73*	3	nt	16	100*	10	69*	-16	-3	2	1
O=C(CN1CCN(Cc2ccc(F)cc2Cl)C1=O)NCCc1ccccc1	50*	-1	4	-1	7	0	6	-11	nt	nt	nt
Cc1ccc(CNC(=O)CCS(=O)(=O)c2ccc(Br)cc2)cc1	84*	8	nt	1	89*	7	76*	-5	-1	24	7
Cc1ccc(S(=O)(=O)N2CCN(C(=O)c3ccco3)CC2)cc1	-5	1	0	1	1	-2	nt	nt	nt	nt	nt
NC(=O)Cc1ccc(C(=O)CSc2nnc(-c3ccncc3)n2C2CC2)s1	79*	0	-4	57*	78*	15	82*	5	7.0*	8	-1
COc1cccc(NC(=O)CN(C)C(=O)c2cc(-c3ccco3)nc3ccccc23)c1	64*	4	-1	12	55*	-5	61*	-12	5.3*	3	0
CC(/C=C/c1ccccc1F)=N\NC(=O)c1ccccc1	-9	-1	0	0	2	-16	nt	nt	nt	nt	nt
Cc1ccoc1C(=O)NCc1occc1C(=O)O	50*	14	nt	-1	57*	9	34*	-18	-4	-1	0
O=C(Cc1ccc(S(=O)(=O)N2CCOCC2)s1)Nc1nc2c(s1)CCCC2	64*	21	nt	15	89*	22	74*	-4	11*	10	2
O=C(c1coc(=O)c(Br)c1)N1CCOCC1	68*	38	nt	13	74*	-6	60*	-12	-17	0	0
CC(=O)c1cccc(NC(=S)N2CCN(CCN3C(=O)c4cccc5cccc(c45)C3=O)CC2)c1	-2	8	-2	1	44	-13	nt	nt	nt	nt	nt
O=C(Nc1sc2c(c1C(=O)O)CCC2)c1ccccc1	58*	23	nt	9	82*	10	54*	-15	6.6*	0	7
